This is an account of results in ChEMBL document CHEMBL2401696, “Stereoselective synthesis and anti-proliferative effects on prostate cancer evaluation of 5-substituted-3,4-diphenylfuran-2-ones” (Eur J Med Chem, 2013).

Test [1] concerns DU-145. Put plainly: Cell cycle arrest in human DU145 cells assessed as accumulation at S phase at 15 uM after 12 hrs by propidium iodide staining-based flow cytometric analysis (reference value: 44.93%). It counts as functional. For orientation: In flow cytometry, cells or beads pass a laser one at a time.
Test [2] has as its system DU-145. Put plainly: Cell cycle arrest in human DU145 cells assessed as accumulation at G2/M phase at 5 uM after 12 hrs by propidium iodide staining-based flow cytometric analysis (reference value: 10.97%). The test is classed as functional.
In test [3] the test system is DU-145. Description: Cell cycle arrest in human DU145 cells assessed as accumulation at G2/M phase at 20 uM after 12 hrs by propidium iodide staining-based flow cytometric analysis (reference value: 10.97%). The test is classed as functional.
Test [4] relates to DU-145. Description: Cell cycle arrest in human DU145 cells assessed as accumulation at G0/G1 phase after 12 hrs by propidium iodide staining-based flow cytometric analysis. It counts as functional.
Test [5] relates to DU-145. Description: Cell cycle arrest in human DU145 cells assessed as accumulation at G0/G1 phase at 15 uM after 12 hrs by propidium iodide staining-based flow cytometric analysis (reference value: 40.91%). It counts as functional.
Test [6] has as its system DU-145. Description: Antiproliferative activity against human DU145 cells after 72 hrs by MTT assay. The settings on record: DU-145, 72 h. It counts as functional, cell-based. The procedure, abridged: (§1)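 Cells (PC3 and its PCDNA- and SKP2-transfected lines, DU145) grown in RPMI 1640 with 10% FBS; G418 added for transfected lines. Exponential cells seeded 1 × 10⁴/well, 24 h at 37 °C, then fresh medium with compounds at several concentrations for 72 h. MTT 1–3 h at 37 °C, dissolved in 4% HCl/96% isopropanol, absorbance 570 nm. Triplicate per concentration; IC50 from dose–response curves.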
For orientation: Formazan colour is commonly taken as a measure of viable cells.

The test system of test [7] is DU-145. Put plainly: Cell cycle arrest in human DU145 cells assessed as accumulation at G2/M phase at 15 uM after 12 hrs by propidium iodide staining-based flow cytometric analysis (reference value: 10.97%). The test is classed as functional.
Test [8] deals with DU-145. Put plainly: Cell cycle arrest in human DU145 cells assessed as accumulation at S phase at 5 uM after 12 hrs by propidium iodide staining-based flow cytometric analysis (reference value: 44.93%). It counts as functional.
Test [9] deals with PC-3. Description: Antiproliferative activity against human PC3 cells after 72 hrs by MTT assay. It counts as functional, cell-based. The settings on record: PC-3, 72 h. The procedure, abridged:
as §1

The subject of test [10] is DU-145. Description: Cell cycle arrest in human DU145 cells assessed as accumulation at G0/G1 phase at 5 uM after 12 hrs by propidium iodide staining-based flow cytometric analysis (reference value: 40.91%). It counts as functional.
Test [11] deals with PC-3. Put plainly: Antiproliferative activity against human PC3 cells expressing PCDNA after 72 hrs by MTT assay. The test is classed as functional, cell-based. The settings on record: PC-3, 72 h. The procedure, abridged: as §1
Test [12] has as its system DU-145. Put plainly: Cell cycle arrest in human DU145 cells assessed as accumulation at S phase at 20 uM after 12 hrs by propidium iodide staining-based flow cytometric analysis (reference value: 44.93%). It counts as functional.
Test [13] deals with PC-3. Put plainly: Antiproliferative activity against human PC3 cells expressing SKP2 after 72 hrs by MTT assay. It counts as functional, cell-based. The settings on record: PC-3, 72 h. The essentials: as §1
The subject of test [14] is DU-145. Put plainly: Induction of apoptosis in human DU145 cells assessed as chromosomal condensation at 5 to 20 uM after 48 hrs by DAPI staining-based fluorescence microscopic analysis. The test is classed as functional, cell-based. The procedure, abridged:
(§2)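 DU145 seeded 2 × 10⁴ per 60-mm plate, 24 h, then treated 48 h; PBS-washed twice, fixed 3.7% paraformaldehyde 10 min at room temperature, DAPI-stained 10 min at room temperature; nuclei scored for chromatin condensation and apoptotic bodies.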

For test [15], the system named is DU-145. Description: Cell cycle arrest in human DU145 cells assessed as accumulation at G0/G1 phase at 20 uM after 12 hrs by propidium iodide staining-based flow cytometric analysis (reference value: 40.91%). It counts as functional.
Test [16] addresses T1, Prostaglandin G/H synthase 2 (Ovis aries, UniProt P79208).
T1 sequence (P79208 whole entry): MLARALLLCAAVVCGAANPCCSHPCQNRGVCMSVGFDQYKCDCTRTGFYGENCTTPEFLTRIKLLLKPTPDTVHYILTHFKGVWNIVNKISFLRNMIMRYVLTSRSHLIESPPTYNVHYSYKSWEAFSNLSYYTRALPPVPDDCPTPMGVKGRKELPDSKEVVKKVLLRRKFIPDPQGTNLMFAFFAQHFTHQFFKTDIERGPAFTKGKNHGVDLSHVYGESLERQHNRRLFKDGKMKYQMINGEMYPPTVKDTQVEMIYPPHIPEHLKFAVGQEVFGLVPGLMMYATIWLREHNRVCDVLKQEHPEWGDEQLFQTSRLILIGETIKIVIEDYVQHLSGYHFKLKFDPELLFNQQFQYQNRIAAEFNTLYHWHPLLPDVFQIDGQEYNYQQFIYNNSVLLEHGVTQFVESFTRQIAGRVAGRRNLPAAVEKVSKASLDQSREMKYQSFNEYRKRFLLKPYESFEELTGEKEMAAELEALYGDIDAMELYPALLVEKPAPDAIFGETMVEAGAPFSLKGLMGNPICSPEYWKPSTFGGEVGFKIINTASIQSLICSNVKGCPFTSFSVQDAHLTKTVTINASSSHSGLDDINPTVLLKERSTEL
Description: Inhibition of ovine COX-2 assessed as using arachidonic acid as substrate preincubated for 5 mins prior to substrate addition measured […] by enzyme immunoassay.

Test [17] has as its system DU-145. Description: Induction of apoptosis in human DU145 cells assessed as formation of apoptotic bodies at 5 to 20 uM after 48 hrs by DAPI staining-based fluorescence microscopic analysis. It counts as functional, cell-based. The procedure, abridged:
as §2

Test [18] addresses T2, Prostaglandin G/H synthase 2 (Ovis aries) (UniProt P79208).
T2 sequence (whole entry): T1 sequence (P79208 whole entry)
Description: Inhibition of ovine COX-2 assessed as using arachidonic acid as substrate at 10 uM preincubated for 5 mins prior to substrate addition measured after 2 hrs by enzyme immunoassay relative to control. The settings on record: in the assay text read “after 2 mins” for “after 2 hrs”. The essentials: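 Ovine COX-1 or COX-2 with heme in 0.1 M Tris-HCl pH 8.0, 5 mM EDTA, 2 mM phenol; compound (0.001–100 µM final, DMSO stocks) preincubated 5 min at 37 °C, then arachidonic acid added, stopped with 1 M HCl after 2 min. PGF2α (SnCl2 reduction) quantified by competitive EIA at 412 nm; % inhibition vs controls; mean of two determinations.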

Activity calls are given as the source filed them. The calls are words filed in the database; no cut-off is given here.

As a reminder, the IC50 is the midpoint of a concentration-inhibition curve. As usually defined, the inhibition is the drop in the measured response relative to a control, in per cent. Turning to `COC1(C)OC(=O)C(c2ccccc2Cl)=C1c1ccc(S(C)(=O)=O)cc1` (stereo not drawn), the Activity with DU-145 [1] was 29.17%; in the test on DU-145 [2], 10.97%; with DU-145 [3], 6.28%; in the test with DU-145 [4], “Dose-dependent effect”; in the test on DU-145 [5] it was 60%; with DU-145 [7] it was 7.53%. Further, the Activity in the test on DU-145 [8] is given as 43.24%; with DU-145 [10] it was 42.22%; in the test on DU-145 [12] it was 27.26%; in the test with DU-145 [15] it was 64.51%. The IC50 with DU-145 [6] turned out to be 25 µM; in the test with PC-3 [9], 20 µM; in the test with PC-3 [11] it was 5.17 µM; in the test with PC-3 [13], 5.09 µM; in test [16], 12.1 µM. In addition, the result in the test with DU-145 [14] and in the test on DU-145 [17] was Active. In addition, in test [18], the inhibition was 43.3%.
